{"data": "Measured values collected from several papers", "target": "cAMP-dependent protein kinase catalytic subunit PRKX (PRKX, Homo sapiens, UniProt P51817)", "Sequence (P51817 1-358, as in one of the studies)": "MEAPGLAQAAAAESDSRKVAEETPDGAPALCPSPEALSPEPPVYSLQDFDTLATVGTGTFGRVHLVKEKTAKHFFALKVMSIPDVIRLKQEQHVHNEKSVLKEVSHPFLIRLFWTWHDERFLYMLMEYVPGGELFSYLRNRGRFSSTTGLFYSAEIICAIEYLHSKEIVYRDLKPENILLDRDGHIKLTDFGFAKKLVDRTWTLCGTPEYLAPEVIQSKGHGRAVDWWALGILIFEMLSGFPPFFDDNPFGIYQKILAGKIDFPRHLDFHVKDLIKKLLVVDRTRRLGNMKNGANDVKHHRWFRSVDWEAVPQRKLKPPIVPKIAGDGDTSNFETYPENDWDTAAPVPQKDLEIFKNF", "note": "Each line is one published result; the experiments were not run side by side."}
{"Compound": "CN(C)c1ncc(F)c(-c2cnn3ncccc23)n1", "observed": "binding", "tested at": "1 µM", "remaining binding": "100%"}
{"Compound": "CCOC(=O)c1cc2cc(-c3cc(C(=O)NCc4ccc(C(=O)O)cc4)nn3C)ccc2[nH]1", "observed": "cell-free assay", "method": "competition with immobilised ligand", "tested at": "0.1 µM", "remaining binding": "100%"}
{"Compound": "C[C@@H](c1ccc(-n2cnc3c(N)ncnc32)cc1)N1CCc2nn(C)c(Cc3ccccc3)c2C1=O", "observed": "binding", "method": "competition with immobilised ligand", "tested at": "0.1 µM", "remaining binding": "96%"}
{"Compound": "COc1cnc(Nc2cccc(S(N)(=O)=O)c2)nc1N1CCN(c2ccccc2)CC1", "observed": "binding", "method": "competition with immobilised ligand", "tested at": "1 µM", "remaining binding": "100%"}
{"Compound": "O=C(N[C@H]1CCCCC/C=C\\C2C[C@@]2(C(=O)O)NC(=O)[C@@H]2C[C@@H](Oc3ccncc3)CN2C1=O)OC1CCCC1 (stereo partly drawn)", "observed": "cell-free assay", "method": "competition with immobilised ligand", "tested at": "1 µM", "remaining binding": "80%"}
{"Compound": "COc1ncc2cc3ccccc3nc2c1C#N", "observed": "cell-free assay", "method": "competition with immobilised ligand", "tested at": "5 µM", "remaining binding": "82%"}
{"Compound": "COCCOc1nc(-c2ccc(Cl)nc2)nc2c1CN(C(=O)c1ncn3ccccc13)CC2", "observed": "cell-free assay", "method": "competition with immobilised ligand", "tested at": "0.1 µM", "remaining binding": "100%"}
{"Compound": "CNC(=O)[C@@H]1CC[C@@H](n2c(-c3ccc4cnccc4c3)nc3ccc(C(=O)NCc4cccc(C(N)=O)c4)cc32)C1", "observed": "binding", "method": "competition with immobilised ligand", "tested at": "1 µM", "remaining binding": "100%"}
{"Compound": "O=C(Nc1c[nH]nc1C(=O)NC1CCNCC1)c1cc(F)cc(F)c1", "observed": "binding", "method": "competition with immobilised ligand", "tested at": "1 µM", "remaining binding": "94%"}
{"Compound": "CO[C@H]1CC[C@H](CNc2ccc(S(=O)(=O)NC(=O)c3ccc(N4CCN(CC5=C(c6ccc(Cl)cc6)CC(C)(C)CC5)CC4)cc3Oc3cnc4[nH]ccc4c3)cc2[N+](=O)[O-])CC1", "observed": "cell-free assay", "method": "competition with immobilised ligand", "tested at": "1 µM", "remaining binding": "100%"}
{"Compound": "COc1ccnn2ncc(-c3ccnc(N(C)C)n3)c12", "observed": "binding", "tested at": "1 µM", "remaining binding": "100%"}
{"Compound": "C[C@@H]1CN(c2cc(-c3nn(C)c4ccc(OC5(C)CC5)cc34)ncn2)C[C@H](C)O1", "observed": "cell-free assay", "method": "competition with immobilised ligand", "tested at": "1 µM", "remaining binding": "92%"}
{"Compound": "O=C(c1ccc(Nc2ncc(Cl)c(-c3ccc(Cl)s3)n2)cc1)N1CCC(N2CCCC2)CC1", "observed": "binding", "method": "competition with immobilised ligand", "tested at": "1 µM", "remaining binding": "95%"}
{"Compound": "N[C@H]1CCN(c2nccc(-c3cnn4ncccc34)n2)C1", "observed": "binding", "tested at": "1 µM", "remaining binding": "100%"}
{"Compound": "O=C(NCCCN1CCOCC1)c1ccc(Nc2ncc(Cl)c(-c3ccc(Cl)s3)n2)cc1", "observed": "binding", "method": "competition with immobilised ligand", "tested at": "1 µM", "remaining binding": "100%"}
{"Compound": "C[C@@H]1CCN(c2nccc(-c3cnn4ncccc34)n2)C1", "observed": "binding", "tested at": "1 µM", "remaining binding": "100%"}
{"Compound": "CCN1CCN(Cc2ccc(C(=O)Nc3ccc(C)c(Oc4ccc5c(c4)CC(=O)N5)c3)cc2C(F)(F)F)CC1", "observed": "binding", "method": "competition with immobilised ligand", "tested at": "1 µM", "remaining binding": "100%"}
{"Compound": "CN(CCCC(F)(F)F)c1nccc(-c2cnn3ncccc23)n1", "observed": "binding", "tested at": "1 µM", "remaining binding": "100%"}
{"Compound": "Cc1c(NC(=O)c2cc(C(N)=O)nc3cc(F)ccc23)c(C(F)(F)F)nn1Cc1ccc(C(C)(C)C)cc1", "observed": "cell-free assay", "method": "competition with immobilised ligand", "tested at": "1 µM", "remaining binding": "94%"}
{"Compound": "Cc1cnn2ncc(-c3ccnc(N(C)C)n3)c2c1", "observed": "binding", "tested at": "1 µM", "remaining binding": "85%"}
{"Compound": "O=C(c1ccc(Nc2nccc(-c3cc4ccccc4s3)n2)cc1)N1CCC(N2CCCC2)CC1", "observed": "binding", "method": "competition with immobilised ligand", "tested at": "1 µM", "remaining binding": "83%"}
